Assay results: PubChem BioAssay
The list shows a part of the results. Calls of active or inactive are those of the source.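 The calls were made as follows: active = substances whose mean melting-temperature shift, as a percentage of the reference inhibitor's shift, reaches about 5.3% (limit read from the data); inactive = the rest.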

Biological target: Carboxy-terminal domain RNA polymerase II polypeptide A small phosphatase 1 (Homo sapiens) (UniProt Q9GZU7)
Assay: Scp-1 binding by thermal shift, confirmation, orthogonal assay for Scp-1 inhibitor project, biophysical, differential scanning fluorimetry (AID 540329);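 also: 0% = Tm of DMSO wells and 100% = Tm with sodium orthovanadate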
Conditions: Recombinant SCP1, Sypro Orange thermal shift Tm; at 40 µM; hits give high values
In short: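 Technique: Protein melting followed by Sypro Orange dye fluorescence | Material: Scp-1 phosphatase domain | Input: Scp-1 protein added from a 10 µM stock solution | Measure: Melting temperature shift relative to vanadate | Times: 20-95 °C thermal ramp | Doses: One dose per compound, 10 mM stock | Benchmarks: Vanadate reference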

Sequence of Carboxy-terminal domain RNA polymerase II polypeptide A small phosphatase 1 (Homo sapiens) (Q9GZU7 76-261 limits assumed): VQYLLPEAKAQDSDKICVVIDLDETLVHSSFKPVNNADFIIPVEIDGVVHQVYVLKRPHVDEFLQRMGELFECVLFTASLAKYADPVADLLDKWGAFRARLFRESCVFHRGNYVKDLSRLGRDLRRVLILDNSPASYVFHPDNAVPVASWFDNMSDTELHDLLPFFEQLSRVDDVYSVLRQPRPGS

Thermal shift relative to vanadate control, inactive:
O=C(COC(=O)c1cnc(Cl)c(Cl)c1)NCc1ccco1 -1.58%
C[N+](C)(C)CCNC(=O)c1cc[n+](Cc2ccccc2)c(/C=N/O)c1 -22.6%
O=C(N/N=C/c1ccco1)c1ccc(C(=O)N/N=C/c2ccco2)o1 -14.3%
O=c1[nH]n(-c2ccc([N+](=O)[O-])cc2)c(=O)c2ccccc12 2.78%
CC[n+]1c(C)n(-c2ccccc2)c2ccc(NC(C)=O)cc21 -13.8%
Cc1ccc(Cc2nnc(SCC(=O)Nc3ccc(C)cc3C)[nH]c2=O)cc1 4.55%
ON=C1/C(=N\O)CC2(C/C1=N/O)OCCO2 4.94%
Nn1cnnc1N/N=C/c1cc([N+](=O)[O-])c(Cl)cc1Cl -3.64%
Cc1ccc(SCC(=O)NC(=O)NCc2ccco2)c(C)c1 -1.14%
CCOC(=O)C1=C(C)c2ccccc2OC1(C)C(=O)OCC (stereo not drawn) -2.89%
O=C(c1cc2c(s1)CCC2)N1CCN(c2ccccc2)CC1 -14.1%
O=C(Nc1cccnc1)c1cc2cc(Br)ccc2oc1=O 0.88%
Cc1ccc(CCCOC(=O)C[N+]2(C)CCCC2)cc1 -9.83%
Cc1ccc(NC(=O)COc2ccc(/C=N\NC(=O)c3cccnc3)cc2)cc1C -4.33%
CC(C)CCOc1ccc(C(=O)C[N+]2(C)CCOCC2)cc1 -16.6%
CCOc1ccccc1/C=c1\sc2nc(-c3ccco3)nn2c1=O 4.79%
O=C(O)c1ccc(N/N=C/c2ccc3ncccc3c2)cc1 4.85%
C=Cc1ccc(C(=O)N2CCCC(CCC(=O)N3CCN(c4ccccn4)CC3)C2)cc1 (stereo not drawn) -35.8%
COc1ccc(OCC(=O)NNC(=O)c2ccc(-c3ccccc3)cc2)cc1 2.47%
Cc1cc(/C=C2\SC(=O)N(C)C2=O)c(C)n1-c1cccc(C(=O)O)c1 1.65%
Cc1nnc(SCC(=O)Nc2ccc(S(=O)(=O)Nc3ccc(Cl)nn3)cc2)s1 3.43%
C[C@H](CO)N1C[C@H](C)[C@H](CN(C)C(=O)Nc2ccc(C(F)(F)F)cc2)Oc2c(NC(=O)c3ccncc3)cccc2C1=O 1.36%
Cc1c(CCC(=O)O)c(=O)oc2c(C)c(OCc3ccccc3Cl)ccc12 -3.47%
COc1cccc2cc(-c3cc(=O)oc4cc(C)c(O)cc34)oc12 -12.5%
O=C(COc1ccc(-n2cnnn2)cc1)Nc1ccccc1Cl -5.03%
O=C(COC(=O)CCC(=O)c1cccs1)NCc1ccco1 -2.74%
O=C(CCS(=O)(=O)c1ccc(Br)cc1)NCCc1ccc(Cl)cc1 1.56%
Cc1ccc(CCNC(=O)c2ccc3nc4ccccc4c(=O)n3c2)cc1 -6.77%
O=C(Cn1nnc(-c2ccc3c(c2)OCO3)n1)NCc1ccco1 2.67%
COc1ccc(NC(=O)CN(C)C(=O)/C=C/c2cn(Cc3ccccc3)nc2-c2cccnc2)cc1 -16.5%
C[n+]1ccc(C(=O)NCc2ccccc2)cc1 -7.9%
COCCCn1c(Cc2csc(Nc3cccc(Cl)c3)n2)nnc1SCC(=O)OC1CCCCC1 -0.65%
O=C(COC(=O)c1ccc(F)cc1F)Nc1ncccn1 1.27%

Thermal shift relative to vanadate control, active:
O=C1NN(c2ccccc2)C(=O)/C1=C/c1ccc(-c2cccc(C(=O)O)c2)o1 14.3%
Cc1ccccc1NC(=O)CN1C(=O)N/C(=C\c2cccn2-c2cccc(C(=O)O)c2)C1=O 7.04%
CS(=O)(=O)C1=NN2C(=N)/C(=C\c3ccc(OCCOc4ccccc4)cc3)C(=O)N=C2S1 280%
CC1CCN(c2ccc(S(=O)(=O)Nc3cc(C(=O)O)cc(C(=O)O)c3)cc2[N+](=O)[O-])CC1 15%
COc1ccc(Cc2nnc(NC(=O)Cc3cccs3)s2)cc1 9.39%
